Results from ChEMBL document CHEMBL4024779, “Novel Terminal Bipheny-Based Diapophytoene Desaturases (CrtN) Inhibitors as Anti-MRSA/VISR/LRSA Agents with Reduced hERG Activity” (J Med Chem, 2018).
Active and inactive are the calls of the source. The calls are words filed in the database; no cut-off is given here.

How the values were obtained:
[1] = biological target: T1, 4,4'-diapophytoene desaturase (4,4'-diaponeurosporene-forming) (Staphylococcus aureus (strain Mu50 / ATCC 700699), UniProt Q99R76); test: Inhibition of CrtN in methicillin-resistant Staphylococcus aureus Mu50 assessed as reduction in staphyloxanthin levels after 48 hrs by spectrophotometric method-based pigment inhibition assay; design: species or system Staphylococcus aureus subsp. aureus Mu50
T1 sequence (Q99R76 whole entry): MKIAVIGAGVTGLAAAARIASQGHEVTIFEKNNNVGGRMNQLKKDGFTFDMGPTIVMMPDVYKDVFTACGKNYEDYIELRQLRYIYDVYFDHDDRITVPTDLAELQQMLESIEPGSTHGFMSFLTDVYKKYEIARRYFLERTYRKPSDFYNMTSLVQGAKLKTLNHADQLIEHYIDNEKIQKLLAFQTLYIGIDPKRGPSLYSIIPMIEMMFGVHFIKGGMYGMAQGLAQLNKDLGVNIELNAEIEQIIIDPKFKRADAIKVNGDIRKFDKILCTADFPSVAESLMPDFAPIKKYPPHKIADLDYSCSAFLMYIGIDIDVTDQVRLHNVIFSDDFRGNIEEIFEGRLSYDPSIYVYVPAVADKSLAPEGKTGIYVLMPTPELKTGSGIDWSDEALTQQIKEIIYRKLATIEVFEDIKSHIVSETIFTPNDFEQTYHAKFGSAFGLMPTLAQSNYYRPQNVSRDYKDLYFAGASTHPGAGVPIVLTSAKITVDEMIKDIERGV

Staphylococcus aureus [2] = test: In vivo anti-virulence activity against methicillin-resistant Staphylococcus aureus Mu50 infected in BALB/c mouse model assessed as reduction in bacterial load in kidneys at 0.4 mg bid for 3.5 days administered intraperitoneally 6 hrs post infection by serial dilution method; assay type: functional; design: scale not given: the % may be the effect or the level left
In short: (§1)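 Mice (n=10 per group) infected retro-orbitally with S. aureus Mu50 (1.1 × 10^9 or 1.3 × 10^9 CFU) or NRS271 (2.3 × 10^8 CFU). Compound given i.p. b.i.d., either 6 h after infection for 3.5 d or 24 h before infection for 4.5 d. Mice killed after 4.5 d; log10 CFU per organ counted in kidneys and hearts. Two-tailed Mann−Whitney test.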

[3] = biological target: T2, 4,4'-diapophytoene desaturase (4,4'-diaponeurosporene-forming) (Staphylococcus aureus (strain Newman), UniProt O07855); test: Inhibition of CrtN in Staphylococcus aureus Newman assessed as reduction in staphyloxanthin levels after 48 hrs by spectrophotometric method-based pigment inhibition assay; design: species or system Staphylococcus aureus subsp. aureus str. Newman
T2 sequence (O07855 whole entry): T1 sequence (Q99R76 whole entry)

Staphylococcus aureus [4] = test: In vivo anti-virulence activity against methicillin-resistant Staphylococcus aureus NRS271 infected in BALB/c mouse model assessed as reduction in bacterial load in heart at 0.1 mg bid for 4.5 days administered intraperitoneally 24 hrs prior to infection by serial dilution method; assay type: functional; design: scale not given: the % may be the effect or the level left; in short: as §1
Staphylococcus aureus [5] = test: Antibacterial activity against methicillin-resistant Staphylococcus aureus USA400 MW2 assessed as change in bacterial growth at 0.2 mM […]; assay type: functional
Staphylococcus aureus [6] = test: Chemo-sensitization activity in human whole blood infected with compound-pre-treated non-pigmented Staphylococcus aureus Newman strain assessed as whole blood-induced bacterial killing by measuring survival rate at 1 uM after 6 hrs by serial dilution method (reference value: 13.3%); assay type: functional
Staphylococcus aureus [7] = test: In vivo anti-virulence activity against methicillin-resistant Staphylococcus aureus Mu50 infected in BALB/c mouse model assessed as reduction in bacterial load in heart at 0.1 mg bid for 3.5 days administered intraperitoneally 6 hrs post infection by serial dilution method; assay type: functional; design: scale not given: the % may be the effect or the level left
In short: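 Mice were challenged with 1.3 × 10^9 CFU Mu50. Compound was given intraperitoneally, either 24 h before or 6 h after infection. Log10 CFU was counted in kidneys and hearts.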

HepG2 = test: Cytotoxicity against human HepG2 cells after 43 hrs by Alamar blue dye-based fluorescence assay; assay type: cell-based; settings: HepG2, 43 h
Staphylococcus aureus [8] = test: In vivo anti-virulence activity against methicillin-resistant Staphylococcus aureus NRS271 infected in BALB/c mouse model assessed as reduction in bacterial load in kidneys at 0.4 mg bid for 3.5 days administered intraperitoneally 6 hrs post infection by serial dilution method; assay type: functional; design: scale not given: the % may be the effect or the level left; in short: as §1
Staphylococcus aureus [9] = test: In vivo anti-virulence activity against methicillin-resistant Staphylococcus aureus Mu50 infected in BALB/c mouse model assessed as reduction in bacterial load in kidneys at 0.1 mg bid for 4.5 days administered intraperitoneally 24 hrs prior to infection by serial dilution method; assay type: functional; design: scale not given: the % may be the effect or the level left; in short: as §1
[10] = system: Trichophyton mentagrophytes; test: In vitro antifungal activity against Trichophyton mentagrophytes after 7 days by serial dilution method; assay type: functional; settings: 168 h
Staphylococcus aureus [11] = test: In vivo anti-virulence activity against methicillin-resistant Staphylococcus aureus Mu50 infected in BALB/c mouse model assessed as reduction in bacterial load in heart at 0.4 mg bid for 4.5 days administered intraperitoneally 24 hrs prior to infection by serial dilution method; assay type: functional; design: scale not given: the % may be the effect or the level left; in short: as §1
[12] = Aqueous solubility of compound after 24 hrs by HPLC method; assay type: physicochemical
Staphylococcus aureus [13] = test: In vivo anti-virulence activity against Staphylococcus aureus Newman infected in BALB/c mouse model assessed as reduction in bacterial load in kidneys at 0.4 mg bid for 3.5 days administered intraperitoneally 6 hrs post infection by serial dilution method; assay type: functional, organism-based
In short: (§2)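 Mice (n=10 per group) got 2.3 × 10^7 CFU S. aureus Newman by retro-orbital injection. Compound was given intraperitoneally b.i.d., either 24 h before infection (4.5 d) or 6 h after infection (3.5 d). Mice were sacrificed after 4.5 d and CFU counted in kidneys and hearts. Groups were compared by two-tailed Mann-Whitney test.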

[14] = biological target: T2, 4,4'-diapophytoene desaturase (4,4'-diaponeurosporene-forming); test: Inhibition of Staphylococcus aureus Newman 6His-tagged CrtN expressed in Escherichia coli BL21 (DE3)/pET28a::CrtN assessed as reduction in staphyloxanthin levels using diapophytoene as substrate after overnight incubation by spectrophotometric analysis; design: species or system Staphylococcus aureus subsp. aureus str. Newman
[15] = Inhibition of CrtN in methicillin-resistant Staphylococcus aureus NRS271 assessed as reduction in staphyloxanthin levels after 48 hrs by spectrophotometric method-based pigment inhibition assay
Staphylococcus aureus [16] = test: In vivo anti-virulence activity against methicillin-resistant Staphylococcus aureus NRS271 infected in BALB/c mouse model assessed as reduction in bacterial load in kidneys at 0.4 mg bid for 4.5 days administered intraperitoneally 24 hrs prior to infection by serial dilution method; assay type: functional; design: scale not given: the % may be the effect or the level left; in short: as §1
Staphylococcus aureus [17] = test: In vivo anti-virulence activity against Staphylococcus aureus Newman infected in BALB/c mouse model assessed as reduction in bacterial load in heart at 0.4 mg bid for 3.5 days administered intraperitoneally 6 hrs post infection by serial dilution method; assay type: functional, organism-based; in short: as §2
Trichophyton rubrum = test: In vitro antifungal activity against Trichophyton rubrum after 7 days by serial dilution method; assay type: functional; settings: 168 h
Staphylococcus aureus [18] = test: In vivo anti-virulence activity against methicillin-resistant Staphylococcus aureus NRS271 infected in BALB/c mouse model assessed as reduction in bacterial load in kidneys at 0.1 mg bid for 4.5 days administered intraperitoneally 24 hrs prior to infection by serial dilution method; assay type: functional; design: scale not given: the % may be the effect or the level left; in short: as §1
Staphylococcus aureus [19] = test: In vivo anti-virulence activity against methicillin-resistant Staphylococcus aureus Mu50 infected in BALB/c mouse model assessed as reduction in bacterial load in heart at 0.4 mg bid for 3.5 days administered intraperitoneally 6 hrs post infection by serial dilution method; assay type: functional; design: scale not given: the % may be the effect or the level left; in short: as §1
Staphylococcus aureus [20] = test: Antibacterial activity against methicillin-resistant Staphylococcus aureus USA300 LAC assessed as change in bacterial growth at 0.2 mM […]; assay type: functional
Staphylococcus aureus [21] = test: Antibacterial activity against methicillin-resistant Staphylococcus aureus Mu50 assessed as change in bacterial growth at 0.2 mM […]; assay type: functional

Question: With `CN(C/C=C/c1ccc(-c2ccccc2)cc1)Cc1coc2ccccc12.Cl` as the compound, how does the IC50 [1] read?
Answer: The IC50 was 0.8 nM.

Question: And the Activity (Staphylococcus aureus [2])?
Answer: The Activity was greater than 95%.

Question: And the IC50 [3]?
Answer: Its IC50 is 2 nM.

Question: And the Activity (Staphylococcus aureus [4])?
Answer: The Activity was greater than 95%.

Question: What about the Activity (Staphylococcus aureus [5]) of the same compound?
Answer: Its Activity is “inactive”.

Question: And the survival at 1 µM (Staphylococcus aureus [6])?
Answer: The survival at 1 µM was 1.3%.

Question: And the Activity (Staphylococcus aureus [7])?
Answer: The Activity was greater than 95%.

Question: What about the IC50 (HepG2) of the same compound?
Answer: Its IC50 is 106000 nM.

Question: What about the Activity (Staphylococcus aureus [8]) of the same compound?
Answer: The Activity was greater than 95%.

Question: And the Activity (Staphylococcus aureus [9])?
Answer: The Activity was greater than 95%.

Question: And the MIC80 [10]?
Answer: The MIC80 was greater than 64 µg/mL.

Question: What about the Activity (Staphylococcus aureus [11]) of the same compound?
Answer: The Activity was greater than 95%.

Question: What about the solubility at 24 h [12] of the same compound?
Answer: Its solubility at 24 h is 200 µg/mL.

Question: What about the Activity (Staphylococcus aureus [13]) of the same compound?
Answer: The Activity was “Active”.

Question: And the IC50 [14]?
Answer: The IC50 was 400 nM.

Question: What about the IC50 [15] of the same compound?
Answer: The IC50 was 5.6 nM.

Question: What about the Activity (Staphylococcus aureus [16]) of the same compound?
Answer: Its Activity is greater than 95%.

Question: What about the Activity (Staphylococcus aureus [17]) of the same compound?
Answer: Its Activity is “Active”.

Question: And the MIC80 (Trichophyton rubrum)?
Answer: Its MIC80 is 64 µg/mL.

Question: And the Activity (Staphylococcus aureus [18])?
Answer: The Activity was greater than 95%.

Question: What about the Activity (Staphylococcus aureus [19]) of the same compound?
Answer: Its Activity is greater than 95%.

Question: What about the Activity (Staphylococcus aureus [20]) of the same compound?
Answer: Its Activity is “inactive”.

Question: And the Activity (Staphylococcus aureus [21])?
Answer: The Activity was “inactive”.

Question: What does the source list for `CN(C/C=C/c1ccc(-c2ccccc2)cc1)Cc1cccc2cc[nH]c12.Cl`?
Answer: IC50 [1]: 0.4 nM; Activity (Staphylococcus aureus [2]): >95%; IC50 [3]: 3.3 nM; Activity (Staphylococcus aureus [4]): >95%; Activity (Staphylococcus aureus [5]): inactive; Activity (Staphylococcus aureus [6]): Active; Activity (Staphylococcus aureus [7]): >95%; IC50 (HepG2): 21900 nM; Activity (Staphylococcus aureus [8]): >95%; Activity (Staphylococcus aureus [9]): >95%; MIC80 [10]: > 64 µg/mL; Activity (Staphylococcus aureus [11]): >95%; solubility at 24 h [12]: 200 µg/mL; Activity (Staphylococcus aureus [13]): inactive; IC50 [14]: 200 nM; IC50 [15]: 10.1 nM; Activity (Staphylococcus aureus [16]): >95%; Activity (Staphylococcus aureus [17]): inactive; MIC80 (Trichophyton rubrum): > 64 µg/mL; Activity (Staphylococcus aureus [18]): >95%; Activity (Staphylococcus aureus [19]): >95%; Activity (Staphylococcus aureus [20]): inactive; Activity (Staphylococcus aureus [21]): inactive
